The source of these data is ChEMBL document CHEMBL3576824, “Phenolic diterpenoid derivatives as anti-influenza a virus agents” (ACS Med Chem Lett, 2015).

Each structure is given as a SMILES string. The source made the active and inactive calls.

The test system of the first assay is Influenza A virus (A/Puerto Rico/8/1934(H1N1)). Put plainly: Inhibition of oseltamivir/amantadine-resistant Influenza A virus (A/Puerto Rico/8/1934(H1N1)) hemagglutinin-mediated hemolysis of chicken RBC at 10 uM preincubated with virus for 30 mins followed by RBC addition measured after 30 mins by microplate reader analysis.
Conditions: not given
An outline of the steps: (§1)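 Erythrocyte-virus-compound mixture incubated at 37 °C for 30 min, then acidified to pH 5.2 with 0.15 M sodium acetate buffer to trigger HA-mediated hemolysis. OD540 of supernatants was measured. Hemolysis without compound is defined as 100%. Values are averages of two independent tests.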
Regarding `CCOC(=O)C1=C[C@@H](OC(CC)CC)[C@H](NC(C)=O)[C@@H](N)C1` [OSELTAMIVIR], the inhibition result is “inactive”.

A further assay has the same test system. Put plainly: Inhibition of oseltamivir/amantadine-resistant Influenza A virus (A/Puerto Rico/8/1934(H1N1)) hemagglutinin-mediated hemolysis of chicken RBC preincubated with virus for 30 mins followed by RBC addition measured after 30 mins by microplate reader analysis.
Conditions: not given
An outline of the steps: as §1
As for `C=CC(=O)Oc1ccc2c(c1)[C@@]1(C)CCC[C@](C)(C(=O)OC)[C@@H]1CC2`, the inhibition result is “Dose-dependent effect”.

In the next assay the test system is Influenza A virus. The assay is described as follows: Antiviral activity against oseltamivir/amantadine-resistant Influenza A virus (A/Puerto Rico/8/1934(H1N1)) infected in MDCK cells assessed as protection against virus-induced cytocidal effect after 48 hrs by CellTiter-Glo assay. Format: functional, organism-based. The following applies: Influenza A virus, A/Puerto Rico/8/1934(H1N1), MDCK, 48 h; read-out: EC50. The essentials:
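Cytocidal protection assay in MDCK cells. EC50 is the concentration (μM) protecting cells by 50% from the virus's cytocidal effect, given as mean ± SD from at least three independent tests.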
Background: Cellular ATP, detected with luciferase, serves as a proxy for viable cell number.
Regarding `C=CC(=O)Oc1ccc2c(c1)[C@@]1(C)CCC[C@](C)(C(=O)NC)[C@@H]1CC2`, the EC50 was greater than 29300 nM.

For `C[C@]1(C(=O)OCc2ccccc2)CCC[C@]2(C)c3cc(OC(=O)CCC(=O)O)ccc3CC[C@@H]12`, the EC50 was greater than 6500 nM.

Regarding `COC(=O)[C@@]1(C)CCC[C@]2(C)c3cc(OC(=O)C(C)F)ccc3CC[C@@H]12` (stereo not given in full), the EC50 is 150 nM.

Regarding `COC(=O)[C@@]1(C)CCC[C@]2(C)c3cc(OC(=O)CCCC(=O)O)ccc3CC[C@@H]12`, the EC50 worked out at 370 nM.

For the compound `COC(=O)[C@@]1(C)CCC[C@]2(C)c3cc(OCCC(=O)O)ccc3CC[C@@H]12`, the EC50 is greater than 25000 nM.

Regarding `CCOC(=O)C1=C[C@@H](OC(CC)CC)[C@H](NC(C)=O)[C@@H](N)C1` [OSELTAMIVIR], the EC50 is greater than 20000 nM.

Regarding `COC(=O)[C@@]1(C)CCC[C@]2(C)c3cc(OC(=O)CCCBr)ccc3CC[C@@H]12`, the concentration giving a half-maximal response (EC50) is 570 nM.

Turning to `C=CC(=O)Oc1ccc2c(c1)[C@@]1(C)CCC[C@](C)(C(=O)OC)[C@@H]1CC2`, the EC50 worked out at 640 nM.

As for `COC(=O)[C@@]1(C)CCC[C@]2(C)c3cc(OC(C)=O)ccc3CC[C@@H]12`, the EC50 worked out at 140 nM.

In the case of `COC(=O)[C@@]1(C)CCC[C@]2(C)c3cc(OC(=O)CCBr)ccc3CC[C@@H]12`, the EC50 came to 210 nM.

As to `COC(=O)[C@@]1(C)CCC[C@]2(C)c3cc(OC(=O)CCCCBr)ccc3CC[C@@H]12`, the EC50 is 420 nM.

On to `COC(=O)[C@@]1(C)CCC[C@]2(C)c3cc(OC(=O)C(C)C)ccc3CC[C@@H]12`, for which the EC50 was determined as 320 nM.

Consider `COC(=O)[C@@]1(C)CCC[C@]2(C)c3cc(OC)ccc3C(=O)C[C@@H]12`, for which the EC50 is 3600 nM.

On to `C[C@]1(C(=O)O)CCC[C@]2(C)c3cc(OC(=O)CCC(=O)O)ccc3CC[C@@H]12`, for which the EC50 was 18700 nM.

Regarding `C[C@]1(C(=O)OCc2ccccc2)CCC[C@]2(C)c3cc(O)ccc3CC[C@@H]12`, the EC50 amounted to 1590 nM.

In the case of `CC(C)c1c(O)ccc2c1CC[C@H]1C(C)(C)CCC[C@]21C` [TOTAROL], the EC50 was 3500 nM.

`NC12CC3CC(CC(C3)C1)C2` [AMANTADINE]: the EC50 was greater than 20000 nM.

With `CNC(=O)[C@@]1(C)CCC[C@]2(C)c3cc(O)ccc3CC[C@@H]12`, the EC50 was greater than 34800 nM.

For the compound `COC(=O)[C@@]1(C)CCC[C@]2(C)c3cc(OC)ccc3CC[C@@H]12`, the 50% effective concentration (EC50) came to 730 nM.

Consider `C=CC(=O)Oc1ccc2c(c1)[C@@]1(C)CCC[C@](C)(C(=O)OCc3ccccc3)[C@@H]1CC2`, for which the 50% effective concentration (EC50) came to 480 nM.

As to `COC(=O)[C@@]1(C)CCC[C@]2(C)c3cc(OC(=O)C4CC4)ccc3CC[C@@H]12`, the EC50 was found to be 150 nM.

`C[C@]1(C(=O)O)CCC[C@]2(C)c3cc(O)ccc3CC[C@@H]12` [PODOCARIC ACID]: the EC50 stood at 18200 nM.

For `COC(=O)[C@@]1(C)CCC[C@]2(C)c3cc(O)ccc3CC[C@@H]12`, the EC50 stood at 160 nM.

For the compound `COC(=O)[C@@]1(C)CCC[C@]2(C)c3cc(OC(=O)CCC(=O)O)ccc3CC[C@@H]12`, the EC50 was found to be 180 nM.

Consider `COC(=O)[C@@]1(C)CCC[C@]2(C)c3cc(OC(=O)CCCCCBr)ccc3CC[C@@H]12`, for which the EC50 stood at 190 nM.

The same assay, now with this note: mdck.
Regarding `C[C@]1(C(=O)OCc2ccccc2)CCC[C@]2(C)c3cc(OCCC(=O)O)ccc3CC[C@@H]12`, the EC50 result was “Not Active”.

The next assay has as its system Influenza A virus. Put plainly: Antiviral activity against oseltamivir/amantadine-resistant Influenza A virus (A/Puerto Rico/8/1934(H1N1)) assessed as inhibition of viral infectivity in MDCK cells at 10 uM after 6 hrs by FITC conjugated anti-NP antibodies/DAPI staining-based confocal microscopic analysis. It is filed as functional, organism-based.
Conditions: not given
The essentials:
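MDCK cells were infected at MOI = 1 in the presence of 10 μM compound for 6 h. Infected cells were stained with FITC-conjugated anti-NP antibody, with DAPI as nuclear stain, and imaged by confocal microscopy. Infected cells without compound served as control.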
Consider `COC(=O)[C@@]1(C)CCC[C@]2(C)c3cc(OC(=O)CCBr)ccc3CC[C@@H]12`, for which the inhibition entry is “Active”.

With `CC(C)c1c(O)ccc2c1CC[C@H]1C(C)(C)CCC[C@]21C` [TOTAROL], the inhibition result is “Active”.

As usually defined, the EC50 is the midpoint of the concentration-response curve.
